pIC50: −log10 of the molar value.
Key:
PBMC [1] = test: Inhibition of LPS-induced TNFalpha production in human PBMC pre-incubated for 30 mins before LPS stimulation for 18 hrs by TR-FRET assay; type: functional, cell-based
Method in brief: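 PBMCs isolated from buffy coats (blood diluted 1:1 saline) and suspended at 5 × 10⁵ cells/mL in RPMI 1640 with 0.5% human serum albumin, pen/strep, 2 mM L-glutamine. 30 min compound pre-incubation, then 18 h LPS stimulation; supernatant TNF-α by TR-FRET (665 nm signal, 620 nm control); IC50 in μM.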

[2] = biological target: 3',5'-cyclic-AMP phosphodiesterase 4D (Homo sapiens, UniProt Q08499); test: Inhibition of PDE4D isolated from human U937 cells using [3H]-cAMP incubated for 30 mins
Chain of 3',5'-cyclic-AMP phosphodiesterase 4D (Q08499 whole entry): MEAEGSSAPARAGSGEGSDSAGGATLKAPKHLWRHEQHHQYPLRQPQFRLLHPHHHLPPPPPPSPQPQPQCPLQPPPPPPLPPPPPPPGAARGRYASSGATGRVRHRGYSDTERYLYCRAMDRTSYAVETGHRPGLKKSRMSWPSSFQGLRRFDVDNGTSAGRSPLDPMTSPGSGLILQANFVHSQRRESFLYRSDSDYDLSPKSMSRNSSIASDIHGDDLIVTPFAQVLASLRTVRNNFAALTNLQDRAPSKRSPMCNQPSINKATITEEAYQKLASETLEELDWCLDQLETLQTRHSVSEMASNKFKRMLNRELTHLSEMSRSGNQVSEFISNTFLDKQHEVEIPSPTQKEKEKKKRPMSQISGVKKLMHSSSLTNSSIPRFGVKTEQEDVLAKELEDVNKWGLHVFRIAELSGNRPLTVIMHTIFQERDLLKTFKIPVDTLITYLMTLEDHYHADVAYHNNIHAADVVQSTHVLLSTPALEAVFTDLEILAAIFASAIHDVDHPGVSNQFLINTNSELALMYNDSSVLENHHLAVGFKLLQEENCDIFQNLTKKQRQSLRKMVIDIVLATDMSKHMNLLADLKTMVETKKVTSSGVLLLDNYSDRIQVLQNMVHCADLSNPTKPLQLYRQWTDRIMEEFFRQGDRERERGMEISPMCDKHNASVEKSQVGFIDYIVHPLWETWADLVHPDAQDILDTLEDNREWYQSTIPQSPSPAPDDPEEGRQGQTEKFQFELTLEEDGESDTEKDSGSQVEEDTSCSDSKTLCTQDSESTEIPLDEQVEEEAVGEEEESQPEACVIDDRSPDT

[3] = biological target: T1, 3',5'-cyclic-AMP phosphodiesterase 4B (Homo sapiens, UniProt Q07343); test: Inhibition of PDE4B isolated from human U937 cells using [3H]-cAMP incubated for 30 mins
T1 sequence (Q07343 whole entry): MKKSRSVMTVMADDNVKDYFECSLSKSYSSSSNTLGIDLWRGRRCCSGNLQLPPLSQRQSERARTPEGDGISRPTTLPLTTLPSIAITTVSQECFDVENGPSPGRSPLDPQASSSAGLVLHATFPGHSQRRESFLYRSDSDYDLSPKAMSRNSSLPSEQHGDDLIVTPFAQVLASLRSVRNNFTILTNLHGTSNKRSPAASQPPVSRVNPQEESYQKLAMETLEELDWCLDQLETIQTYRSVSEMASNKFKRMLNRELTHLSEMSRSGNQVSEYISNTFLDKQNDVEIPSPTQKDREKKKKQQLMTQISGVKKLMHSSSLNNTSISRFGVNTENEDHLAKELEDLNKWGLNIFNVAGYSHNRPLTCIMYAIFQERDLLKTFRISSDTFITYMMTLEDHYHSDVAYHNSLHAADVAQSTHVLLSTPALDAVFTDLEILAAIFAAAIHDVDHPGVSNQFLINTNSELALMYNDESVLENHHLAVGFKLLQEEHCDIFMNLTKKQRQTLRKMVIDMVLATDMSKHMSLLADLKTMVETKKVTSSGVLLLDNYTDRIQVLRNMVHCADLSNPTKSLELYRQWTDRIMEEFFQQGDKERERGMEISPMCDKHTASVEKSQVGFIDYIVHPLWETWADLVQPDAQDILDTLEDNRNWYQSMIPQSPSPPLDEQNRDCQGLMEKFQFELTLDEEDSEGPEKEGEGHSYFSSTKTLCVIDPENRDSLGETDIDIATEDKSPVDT

PDE2A = PDE2A (Homo sapiens, UniProt O00408); test: Inhibition of human PDE2A at 100 uM
PDE5A = PDE5A (Homo sapiens, UniProt O76074); test: Inhibition of human PDE5A at 100 uM
PDE9A = PDE9A (Homo sapiens, UniProt O76083); test: Inhibition of human PDE9A at 100 uM
Chain of PDE9A (O76083 whole entry): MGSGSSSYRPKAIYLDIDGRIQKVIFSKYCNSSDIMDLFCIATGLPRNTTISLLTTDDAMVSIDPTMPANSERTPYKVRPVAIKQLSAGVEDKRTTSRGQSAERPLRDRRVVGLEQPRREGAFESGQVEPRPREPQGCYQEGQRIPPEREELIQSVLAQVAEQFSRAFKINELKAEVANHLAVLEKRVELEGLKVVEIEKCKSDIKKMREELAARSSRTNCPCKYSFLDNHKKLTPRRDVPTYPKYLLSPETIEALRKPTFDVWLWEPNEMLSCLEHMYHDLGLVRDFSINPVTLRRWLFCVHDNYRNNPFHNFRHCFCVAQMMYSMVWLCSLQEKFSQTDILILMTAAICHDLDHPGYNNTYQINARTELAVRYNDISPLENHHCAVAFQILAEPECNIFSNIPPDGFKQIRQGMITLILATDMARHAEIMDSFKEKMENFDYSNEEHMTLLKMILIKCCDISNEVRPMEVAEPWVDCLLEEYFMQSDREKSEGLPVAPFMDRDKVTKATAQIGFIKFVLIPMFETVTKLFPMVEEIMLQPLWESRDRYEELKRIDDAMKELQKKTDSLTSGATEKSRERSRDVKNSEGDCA

PDE10A = PDE10A (Homo sapiens, UniProt Q9Y233); test: Inhibition of human PDE10A at 100 uM
Rattus norvegicus = test: Inhibition of LPS-induced neutropenia in Sprague-Dawley rat model of asthma assessed as reduction in neutrophils in BAL fluid at 10 mg/kg, po pre-treated 30 mins before LPS challenge and measured 6 hrs after LPS injection relative to untreated control; type: functional; settings: in the assay text read “neutrophilia” for “neutropenia”
Method in brief: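 Male Sprague Dawley rats acclimatized one week, randomized by weight (n = 6). Compound at 10 mg/kg po in 0.25% carboxymethyl cellulose vehicle given 30 min before 40 min exposure to 100 μg/mL E. coli LPS (B4). BAL at 6 h after exposure; total cell count and differential count versus control.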

PDE7A = PDE7A (Homo sapiens, UniProt Q13946); test: Inhibition of human PDE7A at 100 uM
Chain of PDE7A (Q13946 whole entry): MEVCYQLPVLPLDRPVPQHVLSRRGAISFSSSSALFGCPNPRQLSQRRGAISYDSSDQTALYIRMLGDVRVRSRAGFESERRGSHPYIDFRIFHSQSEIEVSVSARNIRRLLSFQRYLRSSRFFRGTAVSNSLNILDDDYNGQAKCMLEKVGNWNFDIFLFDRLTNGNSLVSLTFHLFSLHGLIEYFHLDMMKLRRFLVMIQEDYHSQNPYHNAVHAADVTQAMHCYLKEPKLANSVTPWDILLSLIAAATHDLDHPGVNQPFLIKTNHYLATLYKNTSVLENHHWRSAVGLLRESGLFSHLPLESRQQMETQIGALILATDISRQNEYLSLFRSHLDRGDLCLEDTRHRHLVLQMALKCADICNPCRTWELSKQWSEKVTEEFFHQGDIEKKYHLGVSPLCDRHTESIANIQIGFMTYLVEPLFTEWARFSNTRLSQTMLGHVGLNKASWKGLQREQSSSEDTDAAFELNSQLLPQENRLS

PDE3B = PDE3B (Homo sapiens, UniProt Q13370); test: Inhibition of human PDE3B at 100 uM
Mus musculus = test: Inhibition of LPS-induced TNFalpha production in Swiss Albino mouse model of sepsis at 10 mg/kg, po pre-treated 30 mins before LPS challenge and measured 90 mins post LPS injection by ELISA method relative to untreated control; type: functional
Method in brief: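 Female Swiss albino mice, weight-matched groups (n = 6), fasted 20 h with water; test compound given orally at 10 mg/kg as suspension in 0.5% Tween 80 / 0.25% sodium CMC, controls vehicle only. 30 min later 500 μg E. coli LPS (B4) i.p. in phosphate buffer; retro-orbital bleed at 90 min, serum TNF-α by mouse ELISA.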

PDE8A = PDE8A (Homo sapiens, UniProt O60658); test: Inhibition of human PDE8A at 100 uM
Chain of PDE8A (O60658 whole entry): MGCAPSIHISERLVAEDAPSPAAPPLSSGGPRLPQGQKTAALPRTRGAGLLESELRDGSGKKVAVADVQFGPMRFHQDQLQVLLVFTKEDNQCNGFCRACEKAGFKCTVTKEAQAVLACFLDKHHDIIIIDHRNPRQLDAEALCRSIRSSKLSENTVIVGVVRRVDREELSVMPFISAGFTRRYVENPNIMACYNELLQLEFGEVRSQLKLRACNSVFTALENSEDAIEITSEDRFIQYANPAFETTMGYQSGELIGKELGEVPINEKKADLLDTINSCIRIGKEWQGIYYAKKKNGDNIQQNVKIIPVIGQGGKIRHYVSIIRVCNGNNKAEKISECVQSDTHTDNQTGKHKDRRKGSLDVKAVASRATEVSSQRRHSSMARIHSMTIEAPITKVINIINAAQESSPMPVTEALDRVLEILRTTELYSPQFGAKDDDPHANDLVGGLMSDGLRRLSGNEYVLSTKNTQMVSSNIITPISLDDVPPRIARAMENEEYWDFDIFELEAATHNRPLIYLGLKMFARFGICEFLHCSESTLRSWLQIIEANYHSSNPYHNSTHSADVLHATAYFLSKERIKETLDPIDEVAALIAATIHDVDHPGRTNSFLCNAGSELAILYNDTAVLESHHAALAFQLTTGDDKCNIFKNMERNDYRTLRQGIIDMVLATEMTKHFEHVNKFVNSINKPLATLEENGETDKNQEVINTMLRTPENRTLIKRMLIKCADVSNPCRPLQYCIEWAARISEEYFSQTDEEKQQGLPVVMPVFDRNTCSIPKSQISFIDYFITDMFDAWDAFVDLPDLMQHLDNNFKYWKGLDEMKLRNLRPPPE

[4] = biological target: T1, 3',5'-cyclic-AMP phosphodiesterase 4B; test: Inhibition of human PDE4B at 100 uM
PDE11A = PDE11A (Homo sapiens, UniProt Q9HCR9); test: Inhibition of human PDE11A at 100 uM
PDE6C = PDE6C (Homo sapiens, UniProt P51160); test: Inhibition of human PDE6C at 100 uM
Chain of PDE6C (P51160 whole entry): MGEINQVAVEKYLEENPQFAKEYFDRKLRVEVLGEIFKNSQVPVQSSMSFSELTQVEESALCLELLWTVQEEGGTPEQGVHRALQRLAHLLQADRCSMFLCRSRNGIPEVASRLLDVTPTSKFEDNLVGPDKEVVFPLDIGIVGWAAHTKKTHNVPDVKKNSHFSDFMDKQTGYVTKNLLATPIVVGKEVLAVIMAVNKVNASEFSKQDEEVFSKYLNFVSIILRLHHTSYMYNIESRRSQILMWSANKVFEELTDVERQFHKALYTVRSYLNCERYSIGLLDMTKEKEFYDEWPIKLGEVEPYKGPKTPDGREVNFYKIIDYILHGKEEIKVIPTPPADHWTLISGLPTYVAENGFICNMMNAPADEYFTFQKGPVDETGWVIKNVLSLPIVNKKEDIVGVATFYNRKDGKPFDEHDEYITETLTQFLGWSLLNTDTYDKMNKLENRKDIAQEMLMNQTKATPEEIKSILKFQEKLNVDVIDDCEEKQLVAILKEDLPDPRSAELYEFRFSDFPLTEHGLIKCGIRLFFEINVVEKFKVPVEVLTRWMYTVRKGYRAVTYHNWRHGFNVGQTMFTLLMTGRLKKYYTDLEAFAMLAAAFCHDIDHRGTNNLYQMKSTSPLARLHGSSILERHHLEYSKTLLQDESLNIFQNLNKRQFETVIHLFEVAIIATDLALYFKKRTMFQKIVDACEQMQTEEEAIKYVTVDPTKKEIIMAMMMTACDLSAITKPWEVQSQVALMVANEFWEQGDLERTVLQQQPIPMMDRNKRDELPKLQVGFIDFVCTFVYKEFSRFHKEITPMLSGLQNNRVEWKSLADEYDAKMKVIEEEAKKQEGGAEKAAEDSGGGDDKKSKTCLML

PBMC [5] = test: Potency index, ratio of IC50 for rolipram to IC50 for test compound for inhibition of LPS-induced TNFalpha production in human PBMC pre-incubated for 30 mins before LPS stimulation for 18 hrs by TR-FRET assay; type: functional
PDE1A = PDE1A (Homo sapiens, UniProt P54750); test: Inhibition of human PDE1A at 100 uM
Chain of PDE1A (P54750 whole entry): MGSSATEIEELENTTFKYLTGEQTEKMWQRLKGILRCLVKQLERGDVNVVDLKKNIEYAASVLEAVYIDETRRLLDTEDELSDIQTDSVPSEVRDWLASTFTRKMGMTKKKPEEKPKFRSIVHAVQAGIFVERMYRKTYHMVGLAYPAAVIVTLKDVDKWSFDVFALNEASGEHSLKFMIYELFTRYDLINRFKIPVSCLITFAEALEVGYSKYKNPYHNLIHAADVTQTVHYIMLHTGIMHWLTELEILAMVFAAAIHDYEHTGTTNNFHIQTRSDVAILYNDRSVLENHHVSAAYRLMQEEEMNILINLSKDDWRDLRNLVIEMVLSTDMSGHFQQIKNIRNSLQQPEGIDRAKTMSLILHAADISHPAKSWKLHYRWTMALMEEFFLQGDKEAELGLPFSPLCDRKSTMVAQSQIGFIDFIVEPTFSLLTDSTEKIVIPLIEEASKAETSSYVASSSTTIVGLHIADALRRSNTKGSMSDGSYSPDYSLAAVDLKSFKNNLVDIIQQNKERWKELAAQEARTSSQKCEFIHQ

Compound	pIC50 (PBMC [1])	pIC50 [2]	pIC50 [3]	also measured
CCCCCCC1c2cc(OC3CCCC3)c(OC)cc2CC2COC(=O)N21 (mixture of isomers)	5.10	4.64	5.68	–
CCCCCOc1cc2c(cc1OC)CC1COC(=O)N1C2 (racemic)	–	4.63	5.39	–
CCCOc1cc2c(cc1OC)CC1COC(=O)N1C2 (racemic)	–	–	4.65	–
COc1cc2c(cc1OC1CCCCC1)CN1C(=O)OCC1C2 (racemic)	5.08	4.86	5.58	–
COc1cc2c(cc1OC1CCCC1)CN1C(=O)OCC1C2 (racemic)	5.87	5.29	6.22	inhibition at 100 µM (PDE2A): 3%; inhibition at 100 µM (PDE5A): 14%; inhibition at 100 µM (PDE9A): 2%; inhibition at 100 µM (PDE10A): 1%; inhibition in vivo at 10 mg/kg (Rattus norvegicus): 42.3%; inhibition at 100 µM (PDE7A): 5%; inhibition at 100 µM (PDE3B): 5%; inhibition in vivo at 10 mg/kg (Mus musculus): 48.2%; inhibition at 100 µM (PDE8A): 12%; inhibition [4]: 100%; inhibition at 100 µM (PDE11A): 3%; inhibition at 100 µM (PDE6C): 8%; Ratio IC50 (PBMC [5]): 7; inhibition at 100 µM (PDE1A): 12%
CCCCCCOc1cc2c(cc1OC)CC1COC(=O)N1C2 (racemic)	–	–	5.22	–
COc1cc2c(cc1OCc1ccccc1)CN1C(=O)OCC1C2 (configuration not stated)	–	–	5.09	–
COc1cc2c(cc1OCC1CC1)CN1C(=O)OCC1C2 (racemic)	5.02	5.15	5.89	–
COc1cc2c(cc1OC1CCCC1)C(C1CCCCC1)N1C(=O)OCC1C2 (mixture of isomers)	5.04	4.57	5.69	–
COc1cc2c(cc1OC1CCCC1)C(c1ccccc1)N1C(=O)OCC1C2 (mixture of isomers)	5.17	4.50	5.71	inhibition in vivo at 10 mg/kg (Rattus norvegicus): 28.1%; inhibition in vivo at 10 mg/kg (Mus musculus): 40.4%
COc1cc2c(cc1OC1CCCC1)C(C)N1C(=O)OCC1C2 (mixture of isomers)	5.59	4.89	5.87	–
COc1cc2c(cc1OC)CN1C(=O)OCC1C2 (racemic)	–	–	4.28	–
COc1ccc(C2CNC(=O)C2)cc1OC1CCCC1 (configuration not stated) [ROLIPRAM]	4.96	–	–	inhibition in vivo at 10 mg/kg (Rattus norvegicus): 32.3%; inhibition in vivo at 10 mg/kg (Mus musculus): 41%
COc1cc2c(cc1O)CN1C(=O)OCC1C2 (configuration not stated)	–	–	< 4.00	–
